Source: ChEMBL document CHEMBL4261586, “Conjugation of a 5-nitrofuran-2-oyl moiety to aminoalkylimidazoles produces non-toxic nitrofurans that are efficacious in vitro and in vivo against multidrug-resistant Mycobacterium tuberculosis” (Eur J Med Chem, 2018)
In brackets after ≈: the same amount, converted by molar mass.

Assays:
Format in all cases: functional
[1] = tested on: Mycobacterium tuberculosis; experiment: Antimycobacterial activity against multidrug-resistant Mycobacterium tuberculosis 2712 harboring rpoB S531L/katG I335V/ahpC T10 mutation after 7 days by resazurin microtitre plate assay
Summary of the method: (§1)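 REMA in Middlebrook 7H9 with OADC. Three-week culture vortexed with glass beads, adjusted to 1.0 McFarland (about 3×10⁸ bacteria/mL) and diluted 20-fold. Final concentrations 1.6–200 via 2-fold dilutions; growth control plus 1% ([…] diluted) control. 7 days at 35 °C, then 0.01% resazurin for 18 h; fluorescence ex 520/em 590 nm. MIC taken where fluorescence plateaued or matched the 1% control (t-test).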

[2] = tested on: Mycobacterium tuberculosis; experiment: Antimycobacterial activity against multidrug-resistant Mycobacterium tuberculosis 5023 harboring rpoB S531L/katG S315T mutation mutation after 7 days by resazurin microtitre plate assay; summary of the method: as §1
[3] = tested on: Mycobacterium tuberculosis; experiment: Antimycobacterial activity against multidrug-resistant Mycobacterium tuberculosis 7106 harboring rpoB S531L/katG S315T mutation after 7 days by resazurin microtitre plate assay; summary of the method: as §1
[4] = tested on: Mycobacterium tuberculosis; experiment: (§2) Antitubercular activity against multidrug-resistant Mycobacterium tuberculosis 2712 infected in C57BL/6 mouse assessed as lung mass index at 28 mg/kg, po administered via gavage over 42 days (excluding weekends) cotreated with prothionamide, levofloxacin and p-aminosalicylic acid (reference value: 1.81 +/- 0.12)
[5] = tested on: Mycobacterium tuberculosis; experiment: as §2, with “tubercular foci” for “lung mass”, “3.46” for “1.81”, “0.09)” for “0.12)”
[6] = tested on: Mycobacterium tuberculosis; experiment: Antitubercular activity against multidrug-resistant Mycobacterium tuberculosis 2712 infected in C57BL/6 mouse assessed as colony forming units per lung mass units at 28 mg/kg, po administered via gavage over 42 days (excluding weekends) cotreated with prothionamide, levofloxacin and p-aminosalicylic acid (reference value: 85.7 +/- 5.3 x 10^3)

| SMILES | MIC [1] [mg/L] | MIC [2] [mg/L] | MIC [3] [mg/L] | Activity_index [4] | Activity_index [5] | Activity [6] [×10³ CFU] |
| --- | --- | --- | --- | --- | --- | --- |
| Cc1cnc(CC2CCN(C(=O)c3ccc([N+](=O)[O-])o3)C2)n1CC1CC1 (stereo not drawn) | 1.6 (≈ 4.46 µM) | 6.2 (≈ 17.3 µM) | 12.5 (≈ 34.9 µM) | – | – | – |
| CCCn1c(C)cnc1C1CN(C(=O)c2ccc([N+](=O)[O-])o2)C1 | 0.8 (≈ 2.51 µM) | 3.1 (≈ 9.74 µM) | 3.1 (≈ 9.74 µM) | 1.15 | 2.54 | 10.6 |
| Cc1cnc(C)n1C1CCN(C(=O)c2ccc([N+](=O)[O-])o2)C1 (stereo not drawn) | 25 (≈ 82.2 µM) | 25 (≈ 82.2 µM) | 12.5 (≈ 41.1 µM) | – | – | – |
| Cc1cnc(-c2ccccc2)n1CC1CCN(C(=O)c2ccc([N+](=O)[O-])o2)C1 (stereo not drawn) | 3.1 (≈ 8.15 µM) | 6.2 (≈ 16.3 µM) | 6.2 (≈ 16.3 µM) | – | – | – |
| Cc1cnc(CCNC(=O)c2ccc([N+](=O)[O-])o2)n1C1CCC1 | 12.5 (≈ 39.3 µM) | 12.5 (≈ 39.3 µM) | 12.5 (≈ 39.3 µM) | – | – | – |
